Assay results reported in ChEMBL document CHEMBL4414545, “Beta-Glucuronidase Catalyzes Deconjugation and Activation of Curcumin-Glucuronide in Bone” (J Nat Prod, 2019).
Calls of active or inactive are those of the source. The calls are words filed in the database; no cut-off is given here.

Key:
RAW264.7 = assay: Inhibition of RANKL-induced osteoclastogenesis in murine RAW264.7 cells assessed as formation of TRAP positive multinucleated osteoclasts at 30 uM pretreated for 4 hrs followed by RANKL addition measured after 72 hrs; type: functional, cell-based; conditions: Mus musculus
How it was run: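 RAW 264.7 cells, used within 10 passages, were seeded at 5×10^3/well in DMEM with 10% FBS and allowed to adhere overnight at 37°C. Cells were pretreated 4 h with aglycone curcumin or curcumin-glucuronide, then given RANKL (50 ng/mL final) for 72 h. TRAP-positive multinucleated osteoclasts were counted, n=4/group.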

Beta-glucuronidase [1] = target: T1, Beta-glucuronidase (Mus musculus, UniProt P12265); assay: Prodrug conversion in C57BL/6J mouse bone marrow assessed as beta-glucuronidase mediated stabilization of aglycone curcumin at 0.5 uM administered via oral gavage incubated for 30 mins followed by resuspension in sodium acetate buffer at pH 5 measured after 2 hrs in presence of saccharolactone by LC-MS analysis; type: ADME; conditions: in vivo, pH 5, 0.5 µM
T1 sequence (P12265 whole entry): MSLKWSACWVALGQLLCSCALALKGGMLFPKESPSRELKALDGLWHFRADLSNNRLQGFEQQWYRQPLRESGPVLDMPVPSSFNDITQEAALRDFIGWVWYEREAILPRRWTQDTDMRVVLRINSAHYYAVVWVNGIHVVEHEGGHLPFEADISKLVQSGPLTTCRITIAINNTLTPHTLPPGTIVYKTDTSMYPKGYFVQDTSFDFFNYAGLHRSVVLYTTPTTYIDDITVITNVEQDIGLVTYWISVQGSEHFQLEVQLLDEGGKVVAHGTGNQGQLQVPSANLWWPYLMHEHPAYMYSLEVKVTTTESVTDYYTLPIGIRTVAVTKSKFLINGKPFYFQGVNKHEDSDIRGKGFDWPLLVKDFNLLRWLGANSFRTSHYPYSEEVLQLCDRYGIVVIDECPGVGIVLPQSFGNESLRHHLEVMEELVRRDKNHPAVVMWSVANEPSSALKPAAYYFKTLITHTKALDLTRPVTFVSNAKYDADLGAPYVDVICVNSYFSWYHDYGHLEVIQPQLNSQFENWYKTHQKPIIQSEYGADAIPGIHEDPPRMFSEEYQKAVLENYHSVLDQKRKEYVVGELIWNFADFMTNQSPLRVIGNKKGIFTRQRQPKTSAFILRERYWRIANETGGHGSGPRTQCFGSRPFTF

Beta-glucuronidase [2] = target: T2, Beta-glucuronidase (Homo sapiens, UniProt P08236); assay: Prodrug conversion assessed as recombinant human C-terminal His6-tagged beta-glucuronidase mediated curcumin-glucuronide hydrolysis incubated for 24 hrs by LC-MS analysis; type: ADME; conditions: isolated protein
T2 sequence (P08236 whole entry): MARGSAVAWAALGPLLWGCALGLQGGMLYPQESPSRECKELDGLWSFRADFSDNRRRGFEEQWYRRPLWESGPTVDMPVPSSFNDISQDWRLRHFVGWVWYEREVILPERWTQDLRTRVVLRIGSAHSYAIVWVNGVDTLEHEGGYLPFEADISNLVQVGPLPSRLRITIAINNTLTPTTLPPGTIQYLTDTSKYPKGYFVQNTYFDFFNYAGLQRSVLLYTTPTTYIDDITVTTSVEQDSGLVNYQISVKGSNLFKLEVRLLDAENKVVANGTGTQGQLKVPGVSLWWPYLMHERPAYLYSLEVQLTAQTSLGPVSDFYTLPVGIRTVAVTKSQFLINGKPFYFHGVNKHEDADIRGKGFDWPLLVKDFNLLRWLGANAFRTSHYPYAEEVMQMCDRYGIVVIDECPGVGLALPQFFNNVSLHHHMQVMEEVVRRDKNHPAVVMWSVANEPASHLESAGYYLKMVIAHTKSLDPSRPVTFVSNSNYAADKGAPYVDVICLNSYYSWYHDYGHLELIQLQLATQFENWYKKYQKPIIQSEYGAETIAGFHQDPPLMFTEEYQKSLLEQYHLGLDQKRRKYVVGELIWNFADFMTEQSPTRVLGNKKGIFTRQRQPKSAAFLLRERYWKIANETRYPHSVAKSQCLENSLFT
How it was run: (§1)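 Recombinant human GUSB or α-klotho, 5 μg/mL (15 nM or 45 nM active enzyme), was incubated with curcumin-glucuronide (459 nM) for 24 h at 37°C at pH 5 in enzyme-optimized buffer. Reactions were stopped with HCl and extracted by HLB. Remaining glucuronide and formed aglycone were measured by LC/MS and expressed as % of enzyme-free control, n=3/group.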

Klotho = target: T3, Klotho (Homo sapiens, UniProt Q9UEF7); assay: Prodrug conversion assessed as recombinant human alpha-klotho mediated curcumin-glucuronide hydrolysis incubated for 24 hrs by LC-MS analysis; type: ADME; how it was run: as §1
T3 sequence (Q9UEF7 whole entry): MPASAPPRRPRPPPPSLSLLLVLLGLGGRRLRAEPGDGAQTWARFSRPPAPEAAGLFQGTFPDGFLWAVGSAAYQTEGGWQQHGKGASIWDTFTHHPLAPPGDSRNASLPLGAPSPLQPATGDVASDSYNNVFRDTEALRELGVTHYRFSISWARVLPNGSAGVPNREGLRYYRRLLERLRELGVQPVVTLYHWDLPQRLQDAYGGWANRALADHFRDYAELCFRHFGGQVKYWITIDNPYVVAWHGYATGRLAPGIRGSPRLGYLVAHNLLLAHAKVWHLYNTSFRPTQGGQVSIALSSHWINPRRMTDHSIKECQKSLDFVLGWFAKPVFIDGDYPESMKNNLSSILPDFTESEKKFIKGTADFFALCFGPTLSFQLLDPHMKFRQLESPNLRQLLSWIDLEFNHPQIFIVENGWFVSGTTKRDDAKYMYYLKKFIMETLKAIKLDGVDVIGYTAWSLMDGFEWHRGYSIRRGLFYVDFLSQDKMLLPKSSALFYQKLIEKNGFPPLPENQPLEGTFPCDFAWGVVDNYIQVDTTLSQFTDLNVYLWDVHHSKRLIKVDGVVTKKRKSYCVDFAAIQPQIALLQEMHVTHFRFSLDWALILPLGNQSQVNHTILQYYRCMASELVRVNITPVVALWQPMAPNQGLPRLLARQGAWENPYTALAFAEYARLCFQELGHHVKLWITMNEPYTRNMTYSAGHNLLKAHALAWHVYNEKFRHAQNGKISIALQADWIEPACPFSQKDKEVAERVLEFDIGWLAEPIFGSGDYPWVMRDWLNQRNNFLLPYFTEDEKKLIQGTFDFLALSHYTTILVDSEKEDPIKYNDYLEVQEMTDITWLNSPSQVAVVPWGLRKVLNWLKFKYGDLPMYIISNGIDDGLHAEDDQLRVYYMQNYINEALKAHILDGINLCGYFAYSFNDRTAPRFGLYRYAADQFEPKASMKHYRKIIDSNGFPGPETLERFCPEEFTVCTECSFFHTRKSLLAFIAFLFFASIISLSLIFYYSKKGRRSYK

## COc1cc(/C=C/C(=O)CC(=O)/C=C/c2ccc(O[C@@H]3O[C@H](C(=O)O)[C@@H](O)[C@H](O)[C@H]3O)c(OC)c2)ccc1O
RAW264.7
  inhibition: inactive
Beta-glucuronidase [1]
  Drug metabolism: Metabolite_Detected
Beta-glucuronidase [2]
  Drug metabolism: > 99%
Klotho
  Drug metabolism: 75%
